From ChEMBL document CHEMBL1145248, “Design, new synthesis, and calcilytic activity of substituted 3H-pyrimidin-4-ones” (Bioorg Med Chem Lett, 2005)

Target: T1, Extracellular calcium-sensing receptor (Homo sapiens, UniProt P41180)
T1 sequence (P41180 whole entry): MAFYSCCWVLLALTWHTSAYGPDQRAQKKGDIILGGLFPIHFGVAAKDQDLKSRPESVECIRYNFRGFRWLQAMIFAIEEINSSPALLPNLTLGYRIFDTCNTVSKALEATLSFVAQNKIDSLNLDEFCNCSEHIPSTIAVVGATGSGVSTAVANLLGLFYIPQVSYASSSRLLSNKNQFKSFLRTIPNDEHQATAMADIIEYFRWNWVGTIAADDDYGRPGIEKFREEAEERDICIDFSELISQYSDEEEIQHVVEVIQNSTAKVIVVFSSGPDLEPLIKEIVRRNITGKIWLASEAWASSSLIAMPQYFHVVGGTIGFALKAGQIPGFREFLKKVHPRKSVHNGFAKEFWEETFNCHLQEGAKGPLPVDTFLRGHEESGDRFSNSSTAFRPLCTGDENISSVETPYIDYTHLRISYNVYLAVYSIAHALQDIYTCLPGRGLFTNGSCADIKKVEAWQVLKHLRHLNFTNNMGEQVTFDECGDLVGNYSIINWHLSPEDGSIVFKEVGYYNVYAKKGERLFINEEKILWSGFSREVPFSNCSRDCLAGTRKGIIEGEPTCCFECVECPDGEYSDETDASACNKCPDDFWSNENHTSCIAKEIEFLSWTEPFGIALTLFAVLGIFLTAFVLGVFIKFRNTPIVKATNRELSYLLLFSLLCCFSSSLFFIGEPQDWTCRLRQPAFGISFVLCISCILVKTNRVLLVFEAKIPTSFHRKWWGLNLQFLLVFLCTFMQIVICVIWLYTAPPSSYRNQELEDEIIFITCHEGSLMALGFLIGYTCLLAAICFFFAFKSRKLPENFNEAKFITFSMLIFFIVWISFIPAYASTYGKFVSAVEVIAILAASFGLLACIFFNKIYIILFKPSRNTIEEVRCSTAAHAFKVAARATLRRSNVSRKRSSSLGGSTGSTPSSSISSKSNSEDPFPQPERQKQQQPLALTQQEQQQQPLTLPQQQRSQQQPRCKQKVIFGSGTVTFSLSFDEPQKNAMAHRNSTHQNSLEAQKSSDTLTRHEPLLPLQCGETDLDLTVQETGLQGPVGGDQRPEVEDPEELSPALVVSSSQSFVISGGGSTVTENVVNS
Assay: Inhibitory concentration was evaluated for in vitro calcilytic activity against human calcium receptor
Method in brief: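 HEK 293 4.0-7 cells stably expressing human CaR, loaded with fluo-3. Intracellular Ca2+ rise triggered by raising extracellular Ca2+ from 1.0 to 1.3 mM. Peak fluorescence normalized to the response without compound. Eight concentrations tested in duplicate, top concentration 30 µM. IC50 normalized to an internal reference standard run in parallel in each assay.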

IC50 [nM]	SMILES
200	O=c1c2c(nc(-c3ccccc3O)n1CCc1cccc(F)c1)CCC2
200	O=c1c2c(nc(-c3ccccc3O)n1CCc1ccccc1)CCC2
200	Cc1nc(-c2ccccc2O)n(CCc2ccccc2)c(=O)c1C
1100	Cc1cc(=O)n(CCc2cccc(F)c2)c(-c2ccccc2O)n1
170	Cc1nc(-c2ccccc2O)n(CCc2cccc(F)c2)c(=O)c1C
100	CCc1c(C)nc(-c2ccccc2O)n(CCc2ccccc2)c1=O
97	CCc1c(C)nc(-c2ccccc2O)n(CCc2ccccc2F)c1=O
95	Cc1nc(-c2ccccc2O)n(CCc2cccc(F)c2)c(=O)c1C(C)C

The next lines start with the compound.

SMILES	IC50 [nM]
Cc1cc(=O)n(CCc2ccccc2F)c(-c2ccccc2O)n1	1600
CCCc1c(C)nc(-c2ccccc2O)n(CCc2cccc(F)c2)c1=O	140
O=c1c2c(nc(-c3ccccc3O)n1CCc1ccccc1)CCCC2	140
Cc1c(C(F)(F)F)nc(-c2ccccc2O)n(CCc2ccccc2)c1=O	800
Cc1cc(=O)n(CCc2ccccc2)c(-c2ccccc2O)n1	1900
